Published values of several laboratories.
Compare with care: the assays were run in different laboratories.
Target: Rhodopsin kinase GRK1 (GRK1, Homo sapiens, UniProt Q15835)
Sequence (Q15835 1-563, as in one of the studies): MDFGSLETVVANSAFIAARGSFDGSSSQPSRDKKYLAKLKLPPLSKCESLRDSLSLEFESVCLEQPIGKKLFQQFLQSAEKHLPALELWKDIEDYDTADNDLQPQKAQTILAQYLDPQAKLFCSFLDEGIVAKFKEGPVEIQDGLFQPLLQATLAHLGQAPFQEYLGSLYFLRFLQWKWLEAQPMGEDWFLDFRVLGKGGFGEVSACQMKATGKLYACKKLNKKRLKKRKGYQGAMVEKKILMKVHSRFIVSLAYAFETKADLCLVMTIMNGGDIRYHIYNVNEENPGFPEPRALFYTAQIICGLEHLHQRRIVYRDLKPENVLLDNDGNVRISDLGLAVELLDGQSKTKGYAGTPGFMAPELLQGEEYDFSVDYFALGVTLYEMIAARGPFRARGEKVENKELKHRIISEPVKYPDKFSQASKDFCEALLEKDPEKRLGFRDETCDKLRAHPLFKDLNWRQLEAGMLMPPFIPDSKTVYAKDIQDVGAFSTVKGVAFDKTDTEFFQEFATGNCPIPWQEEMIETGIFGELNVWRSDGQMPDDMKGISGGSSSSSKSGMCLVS

Cc1cc(NC(=O)c2cccc(S(F)(F)(F)(F)F)c2)cc(-n2ccn3nc(-c4cccnc4)cc23)c1  remaining binding (cell-free assay, competition with immobilised ligand; 1 µM): 50.4%
Cn1c2c(c3ccc(Cl)c(Cl)c31)C(C#N)C1(CCCC1)NC2=O (stereo not drawn)  ΔTm (thermal stability, DSF; 10 µM): 0 °C
Cc1cnc(NC2CCOCC2)nc1-n1cnc(C(=O)NC(CN)c2cc(F)cc(Cl)c2)c1 (stereo not drawn)  remaining activity (enzyme activity, inhibitor, radiometric; 1 µM): 98%
Cn1c2c(Cl)c(Cl)ccc2c2cc(N)[nH]c(=O)c21  ΔTm (thermal stability, DSF; 10 µM): 0.5 °C
COc1ccc2cc(OCC3(C(=O)O)CN(C(=O)c4ccc(F)cc4)C3)ccc2c1  remaining binding (cell-free assay, competition with immobilised ligand; 1 µM): 100%
CCN1CCC2(CC1)NC(=O)c1c(c3ccc(Cl)c(Cl)c3n1C)C2C#N (racemic)  ΔTm (thermal stability, DSF; 10 µM): 1.2 °C
COc1ccc2c(c1)O[C@H](c1ccc(OC)c(OC)c1)C[C@@H]2NC(=O)C1(c2ccc3c(c2)OC(F)(F)O3)CC1  remaining binding (cell-free assay, competition with immobilised ligand; 1 µM): 97%
Cc1cc(NC(=O)c2cccc3cc(-c4cccc5[nH]nc(N)c45)ccc23)ccc1F  activity vs control (enzyme activity, inhibitor; 0.1 µM): 85%
CC(C)CC(=O)N1CCc2nc(-c3ccc(Br)cc3)nc(N(C)Cc3ccccc3)c2C1  remaining binding (cell-free assay, competition with immobilised ligand; 0.1 µM): 100%
O=C(Nc1cnn(-c2csc(C(=O)NC3COC3)c2)c1)Nc1c(F)cccc1Cl  remaining activity (enzyme activity, inhibitor; 5 µM): 92.9%
N#CC1c2c([nH]c3c(Cl)c(Cl)ccc23)C(=O)NC12CCCCC2 (racemic)  ΔTm (thermal stability, DSF; 10 µM): 0.6 °C
Nc1ncnc2occ(-c3ccc(NC(=O)Nc4cc(C(F)(F)F)ccc4F)cc3)c12  remaining signal (cell-free assay, inhibitor; 20 µM): 100%
CC(C)(O)[C@H]1CC[C@H](Nc2ccc3ncc(-c4cccc(C(F)(F)F)c4)n3n2)CC1  remaining activity (enzyme activity, inhibitor; 1 µM): 89.2%
Cn1c2c(c3ccc(Cl)c(Cl)c31)C(C#N)C1(CCCCC1)NC2=O (racemic)  ΔTm (thermal stability, DSF; 10 µM): 0.1 °C
O=C(NS(=O)(=O)c1ccc(NCC2CCOCC2)c([N+](=O)[O-])c1)c1ccc(N2CCN(Cc3ccc(C(F)(F)F)cc3-c3ccc(Cl)cc3)CC2)cc1Oc1cnc2[nH]ccc2c1  remaining binding (cell-free assay, competition with immobilised ligand; 1 µM): 100%
